From ChEMBL document CHEMBL1153903, “Tethered thiazolidinone dimers as inhibitors of the bacterial type III secretion system” (Bioorg Med Chem Lett, 2009)

Assay: Inhibition of T3SS-dependent SipA secretion in Salmonella Typhimurium
Set-up: species or system Salmonella enterica subsp. enterica serovar Typhimurium
Method in brief: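 Salmonella typhimurium type III secretion read out as secretion of the substrate SipA into culture supernatants. Supernatant proteins TCA-precipitated, resolved by SDS-PAGE and Western blotted with anti-SipA antibody; IC50 derived from the reduction in secreted SipA.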

Compound | IC50 [µM]
COc1cc(/C=C2\S/C(=N\c3ccccc3)N(CC(=O)Nc3ccccc3NC(=O)CN3C(=O)/C(=C/c4cc(OC)c(O)c(OC)c4)S/C3=N\c3ccccc3)C2=O)cc(OC)c1O | 22
COc1cc(/C=C2\S/C(=N\c3ccccc3)N(CCNC(=O)C3CCCN3C(=O)CN3C(=O)/C(=C/c4cc(OC)c(O)c(OC)c4)S/C3=N\c3ccccc3)C2=O)cc(OC)c1O (configuration not stated) | 55
COc1cc(/C=C2\S/C(=N\c3ccccc3)N(CCCCCCNC(=O)CCCN3C(=O)/C(=C/c4cc(OC)c(O)c(OC)c4)S/C3=N\c3ccccc3)C2=O)cc(OC)c1O | 17
COc1cc(/C=C2\S/C(=N\c3ccccc3)N(c3ccccc3)C2=O)cc(OC)c1O | 83
COc1cc(/C=C2\S/C(=N\c3ccccc3)N(CCCCCCNC(=O)CN3C(=O)/C(=C/c4cc(OC)c(O)c(OC)c4)S/C3=N\c3ccccc3)C2=O)cc(OC)c1O | 5
COc1cc(/C=C2\S/C(=N\c3ccccc3)N(CCCNC(=O)CN3C(=O)/C(=C/c4cc(OC)c(O)c(OC)c4)S/C3=N\c3ccccc3)C2=O)cc(OC)c1O | 48
COc1cc(/C=C2\S/C(=N\c3ccccc3)N(CCN3CCN(CCN4C(=O)/C(=C/c5cc(OC)c(O)c(OC)c5)S/C4=N\c4ccccc4)CC3)C2=O)cc(OC)c1O | 44
COc1cc(/C=C2\S/C(=N\c3ccccc3)N(CCCCCCNCCN3C(=O)/C(=C/c4cc(OC)c(O)c(OC)c4)S/C3=N\c3ccccc3)C2=O)cc(OC)c1O | 65
COc1cc(/C=C2\S/C(=N\c3ccccc3)N(CCCCNC(=N)NCCN3C(=O)/C(=C/c4cc(OC)c(O)c(OC)c4)S/C3=N\c3ccccc3)C2=O)cc(OC)c1O | 47
COc1cc(/C=C2\S/C(=N\c3ccccc3)N(CCCNC(=O)[C@H](CCCNC(=N)N)NC(=O)CN3C(=O)/C(=C/c4cc(OC)c(O)c(OC)c4)S/C3=N\c3ccccc3)C2=O)cc(OC)c1O | 48
COc1cc(/C=C2\S/C(=N\c3ccccc3)N(CC(=O)Nc3cccc(NC(=O)CN4C(=O)/C(=C/c5cc(OC)c(O)c(OC)c5)S/C4=N\c4ccccc4)c3)C2=O)cc(OC)c1O | 80
COc1cc(/C=C2\S/C(=N\c3ccccc3)N(CCCNC(=O)[C@H](Cc3ccc(-c4ccccc4)cc3)NC(=O)[C@H](CCCN)N3C(=O)/C(=C/c4cc(OC)c(O)c(OC)c4)S/C3=N\c3ccccc3)C2=O)cc(OC)c1O | 49
